The record followed here is ChEMBL document CHEMBL1141653, “New bis(2-aminoimidazoline) and bisguanidine DNA minor groove binders with potent in vivo antitrypanosomal and antiplasmodial activity” (J Med Chem, 2008).

One may read the pIC50 as the IC50 on a negative log10 scale, so that one unit is a factor of ten. As usually defined, the ΔTm is the change in melting temperature against a reference sample. What is called inhibition is the drop in the measured response relative to a control, in per cent.

The subject of one experiment is L6. Put plainly: Cytotoxicity against rat L6 cells. In kind it is cell-based.
Experiment [1] concerns Trypanosoma brucei rhodesiense. Put plainly: Antitrypanosomal activity against Trypanosoma brucei rhodesiense STIB900. In kind it is functional, organism-based. In a few lines:
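Bloodstream forms (10⁴ per well) in MEM with 15% heat-inactivated horse serum, 25 mM HEPES, 2-mercaptoethanol, hypoxanthine. 3-fold serial dilutions from 90 to 0.123 µg/mL, in duplicate. Incubation 72 h at 37 °C, 5% CO₂. Resazurin then added for 2–4 h more. Fluorescence read at ex 536 / em 588 nm.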

Experiment [2] in a line: Binding affinity for DNA assessed as thermal melting temperature. In a few lines: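 Thermal melting of poly(dA)·poly(dT): DNA at 40 µM base with compound at 12 µM (ratio 0.3) in MES 0.01 M / EDTA 0.001 M buffer, pH 6.25. A260 followed from 20 to 95 °C at 0.5 °C/min. Value is ΔTm.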
Experiment [3] has as its system Ferriprotoporphyrin IX. Put plainly: Inhibition of ferriprotoporphyrin 9 biomineralization. The experiment is classed as functional. In a few lines: (§1)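 β-Hematin formation: hemin chloride (0.5 mg/mL in DMSO) with 0.5 M sodium acetate pH 4.4 and drug dilutions, 37 °C for 18–24 h. Pellet washed with DMSO, dissolved in 0.1 N NaOH, A405 read. Percent inhibition relative to solvent control. IC₅₀ derived, or percent inhibition at 1 mg/mL (highest concentration) given when no IC₅₀.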

Experiment [4] relates to Plasmodium berghei. Put plainly: Antiplasmodial activity as survival against Plasmodium berghei ANKA infection in NMRI mice (Mus musculus) at 50 mg/kg intraperitoneal dose for 4 days.
The nature of experiment [5]: Selectivity index, ratio of IC50 for rat L6 cells to IC50 for Plasmodium falciparum K1. The experiment is classed as functional. In a few lines:
(§2)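 Ratio of the IC₅₀ on L-6 rat skeletal myoblasts to the parasite IC₅₀. Cytotoxicity measured in RPMI 1640 with L-glutamine and 10% FBS, serial dilutions 90 to 0.123 µg/mL, duplicate. After 72 h, Alamar blue (resazurin) added for 2 h. Fluorescence read at ex 536 / em 588 nm.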

Experiment [6] concerns Plasmodium berghei. Put plainly: Antiplasmodial activity against Plasmodium berghei ANKA infected NMRI mice (Mus musculus) as reduced parasitemia at 50 mg/kg intraperitoneal dose after 4 days. On the set-up: scale not given: the % may be the effect or the level left.
The subject of another experiment is Plasmodium falciparum. Put plainly: Antiplasmodial activity against Plasmodium falciparum K1 in [3H]hypoxanthine incorporation assay. The experiment is classed as functional, organism-based. Particulars: K1, 72 h. In a few lines: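 K1 erythrocytic stages in RPMI 1640 without hypoxanthine with AlbuMax, human A⁺ red cells at 2.5% hematocrit, 0.3% parasitemia. Compounds taken from 10 mg/mL DMSO stock, tested as serial doubling dilutions at 37 °C in 4% CO₂/3% O₂/93% N₂. After 48 h, ³H-hypoxanthine (0.5 µCi) added for 24 h more; incorporation by scintillation counting. IC₅₀ from sigmoidal curves.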

The nature of experiment [7]: Selectivity index, ratio of IC50 for rat L6 cells to IC50 for Trypanosoma brucei rhodesiense STIB900. The experiment is classed as functional. In short, it runs like this:
as §2

Experiment [8] deals with Plasmodium berghei. Put plainly: Antiplasmodial activity against parasitemia in Plasmodium berghei ANKA infected NMRI mice (Mus musculus) at 30 mg/kg intraperitoneal dose after 4 days.
The test system of experiment [9] is Ferriprotoporphyrin IX. Put plainly: Inhibition of ferriprotoporphyrin 9 biomineralization at 1 mg/ml. In kind it is functional. In a few lines:
as §1

The subject of experiment [10] is Plasmodium berghei. Put plainly: Antiplasmodial activity as survival against Plasmodium berghei ANKA infection in NMRI mice (Mus musculus) at 30 mg/kg intraperitoneal dose for 4 days.
Experiment [11] deals with Plasmodium berghei (ANKA). Put plainly: Antiplasmodial activity as survival against Plasmodium berghei ANKA infection in NMRI mice (Mus musculus) at 20 mg/kg intraperitoneal dose for 4 days.
Experiment [12] concerns Plasmodium berghei (ANKA). Put plainly: Antiplasmodial activity against parasitemia in Plasmodium berghei ANKA infected NMRI mice (Mus musculus) at 20 mg/kg intraperitoneal dose after 4 days.
For experiment [13], the system named is Plasmodium berghei (ANKA). Put plainly: Antiplasmodial activity against parasitemia in Plasmodium berghei ANKA infected NMRI mice (Mus musculus) at 10 mg/kg intraperitoneal dose after 4 days.
For experiment [14], the system named is Plasmodium berghei (ANKA). Put plainly: Antiplasmodial activity against parasitemia in Plasmodium berghei ANKA infected NMRI mice (Mus musculus) at 5 mg/kg intraperitoneal dose after 4 days.
Experiment [15] concerns Plasmodium berghei (ANKA). Put plainly: Antiplasmodial activity as survival against Plasmodium berghei ANKA infection in NMRI mice (Mus musculus) at 10 mg/kg intraperitoneal dose for 4 days.
For experiment [16], the system named is Plasmodium berghei (ANKA). Put plainly: Antiplasmodial activity as survival against Plasmodium berghei ANKA infection in NMRI mice (Mus musculus) assessed at 5 mg/kg intraperitoneal dose for 4 days.

pIC50: −log10 of the molar value.

Consider `c1cc(Sc2ccc(NC3=NCCN3)cc2)ccc1NC1=NCCN1`, for which the pIC50 was 4.63 with L6, 6.41 in experiment [1], 3.02 in the experiment with Ferriprotoporphyrin IX [3] and 7.60 with Plasmodium falciparum. The ΔTm in experiment [2] was 24.1 °C. The compound also yielded a Survival in the experiment on Plasmodium berghei [4] of 11.3 days. In addition, the “Ratio IC50” value in experiment [5] was 932; in experiment [7], 60. In addition, the Activity in the experiment with Plasmodium berghei [6] is given as 97.5%.

For `c1cc(Oc2ccc(NC3=NCCN3)cc2)ccc1NC1=NCCN1`, the values for the pIC50 (in the experiment with L6; in [1]; with Plasmodium falciparum) were 4.39, 6.33 and 7.42, respectively. For the same compound, the Activity in the experiment on Plasmodium berghei [8] amounted to 44.1%. In addition, the inhibition in the experiment with Ferriprotoporphyrin IX [9] came out at 0%. For the same compound, in experiment [2], the ΔTm is 27.1 °C. In addition, the Survival in the experiment on Plasmodium berghei [10] amounted to 7 days. In addition, the figures for the “Ratio IC50” value in [5] and in [7] were 1079 and 88, respectively.

In [11], `N=C(N)Nc1ccc(N2CCN(c3ccc(NC(=N)N)cc3)CC2)cc1` registered a Survival of 7 days. Further, the values for the pIC50 (with L6; in [1]; in the experiment on Plasmodium falciparum) were 4.33, 6.57 and 7.82, respectively. For the same compound, the inhibition in the experiment with Ferriprotoporphyrin IX [9] was determined as 0%. For the same compound, the ΔTm in [2] is 27.8 °C. The “Ratio IC50” value is recorded as 3053 in [5] and 172 in [7]. For the same compound, in experiment [12], the Activity was found to be 42.48%.

Take `CCN(CC)CCCC(C)Nc1ccnc2cc(Cl)ccc12` (stereo not drawn) [CHLOROQUINE]: the Activity in experiment [13] and in experiment [14] was 99.6% throughout. Further, in the experiment with Ferriprotoporphyrin IX [3], the pIC50 was 4.75. Also, the Survival in [15] is 20 days; in [16], 9 days.

Regarding `c1cc(N2CCN(c3ccc(NC4=NCCN4)cc3)CC2)ccc1NC1=NCCN1`, the Survival in experiment [11] worked out at 7 days. The pIC50 with L6 was 3.98; in experiment [1] it was 6.93; with Ferriprotoporphyrin IX [3] it was 3.89; with Plasmodium falciparum, 7.91. The ΔTm in experiment [2] stood at 38.8 °C. Also, the “Ratio IC50” value in experiment [5] is on record as 8455; in experiment [7] it was 881. The Activity in experiment [12] amounted to 0%.

Regarding `c1cc(NC2=NCCN2)ccc1Cc1ccc(NC2=NCCN2)cc1`, the Survival in experiment [11] was found to be 6.7 days. In addition, the pIC50 in the experiment on L6 is 4.20; in experiment [1] it was 6.05; in the experiment with Plasmodium falciparum, 7.80. For the same compound, the ΔTm in experiment [2] worked out at 18.8 °C. The “Ratio IC50” value was determined as 4051 in experiment [5] and 71 in [7]. Besides, in experiment [12], the Activity is reported as 8.9%.

`c1cc(Nc2ccc(NC3=NCCN3)cc2)ccc1NC1=NCCN1`: the Survival in [11] was 7 days. Besides, the pIC50 is 3.67 in the experiment on L6, 7.16 in [1], 3.37 with Ferriprotoporphyrin IX [3] and 8.06 with Plasmodium falciparum. In addition, the ΔTm in experiment [2] was 38.5 °C. For the same compound, the “Ratio IC50” value in experiment [5] came to 24000; in [7], 3072. This compound also displayed an Activity in [12] of 65.51%.
